M18AAP inhibitor: blocks P. falciparum M18 aspartyl aminopeptidase; recombinant PfM18AAP, H-Glu-NHMec fluorogenic cleavage; inhibition, % at 7.35 µM; 290,000 tested, 1.2% active;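 active = inhibition above the campaign mean inhibition over all tested compounds plus 3 SD, cut at about 28% in these data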;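 note: 0% = plate median of test compound wells and 100% = 2 mM ZnCl2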
IMP-1 inh-1: blocks Pseudomonas aeruginosa IMP-1 metallo-beta-lactamase. purified IMP-1, nitrocefin hydrolysis, epi-absorbance fluorescence. inhibition, % at 5.6 µM. 290,000 tested, 0.45% active;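 active = inhibition above the mean plus 3 SD of all compounds in the same screening run, cut at about 4.5% in these data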;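 note: 0% = IMP-1 with DMSO and 100% = DMSO wells lacking enzyme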
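System: purified IMP-1 / Input: IMP-1 dispensed at 0.2 nM / Medium: 50 mM HEPES pH 7.1, 50 µM ZnSO4, 0.05% Brij 35 / Timing: 15 min enzyme–compound preincubation, then 25 min nitrocefin reaction, 25 °C / Technique: plate fluorescence quenching by hydrolysis product, ex 480/em 530 nm / Repeats: singlicate testing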
sPLA2-III inh: Inhibits HGIII-sPLA2 liposome hydrolysis, primary screen; Q9NZ20; QFRET BODIPY PC-A2 liposome hydrolysis, fluorescence; inhibition, % at 12.2 µM; 370,000 tested, 0.56% active; AID 743126;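 active = inhibition above mean plus 3 SD of compounds lying within the high and low control bounds, cut at about 19% in these data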;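 note: 0% = median of test compound wells and 100% = no enzyme DMSO wells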
VIM-2 inh: inhibitors of Pseudomonas aeruginosa VIM-2 metallo-beta-lactamase | purified VIM-2, nitrocefin hydrolysis, epi-absorbance fluorescence | inhibition, % at 5.6 µM | 290,000 tested, 0.89% active;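 active = inhibition above the mean of all tested compounds plus 3 SD, cutoff set per screening run, cut at about 7.5% in these data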;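 note: red hydrolysis product quenches plate fluorescence so inhibitors raise well fluorescence; 0% = enzyme with DMSO and 100% = DMSO without enzyme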
IMP-1 inh-2: selectivity counter-screen for VIM-2 inhibitors: IMP-1 metallo-beta-lactamase inhibitors; inhibition, % at 5.6 µM; AID 1856; shares compounds with VIM-2 inh; 1,300 tested, under 10 active; purified IMP-1, nitrocefin hydrolysis, epi-absorbance fluorescence; call rule not given here;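 note: 0% = enzyme with vehicle and 100% = vehicle without enzyme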
VIM-2 FRET ctr: inhibits VIM-2 in FRET assay to exclude epi-absorbance artifacts. shares compounds with VIM-2 inh. inhibition, % at 5.6 µM. 1,300 tested, 23% active. purified VIM-2, CCF2 FRET substrate hydrolysis;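 active = inhibition above the mean of all tested compounds plus 3 SD, cut at about 19% in these data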;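 note: 0% = VIM-2 plus DMSO and 100% = no enzyme wells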
TEM-1 counter: selectivity counter-screen for VIM-2 inhibitors: E. coli TEM-1 inhibitors; Purified TEM-1, nitrocefin hydrolysis, epi-absorbance fluorescence; AID 1866; 1,300 tested, 3% active; shares compounds with VIM-2 inh; inhibition, % at 5.6 µM;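 active = inhibition above that campaign's mean inhibition plus 3 SD, cut at about 0.46% in these data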;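 note: 0% = TEM-1 with DMSO and 100% = TEM-1 with 100 µM potassium clavulanate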
Target sequence (P62593 whole entry, looked up): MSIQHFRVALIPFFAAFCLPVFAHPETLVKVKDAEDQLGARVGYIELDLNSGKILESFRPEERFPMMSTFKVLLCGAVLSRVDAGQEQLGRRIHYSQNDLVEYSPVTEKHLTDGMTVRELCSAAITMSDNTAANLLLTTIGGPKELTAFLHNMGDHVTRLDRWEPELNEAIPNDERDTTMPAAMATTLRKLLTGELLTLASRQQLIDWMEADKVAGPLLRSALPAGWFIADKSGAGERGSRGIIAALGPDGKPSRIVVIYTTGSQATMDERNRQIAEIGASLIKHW
VIM-2 inh conf: confirmation of P. aeruginosa VIM-2 metallo-beta-lactamase inhibitors | shares compounds with VIM-2 inh | purified VIM-2, nitrocefin hydrolysis, epi-absorbance | inhibition, % at 5.6 µM | 1,300 tested, 96% active;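 active = inhibition of the VIM-2 beta-lactamase enzyme above about 11% from the earlier first-round screen, limit read from the data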;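 note: 0% = VIM-2 with DMSO and 100% = buffer wells without enzyme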
* = called active by the depositor; . = no result given. Shown are actives, neighbours in structure and some others; about 2.4% of the full set was active somewhere.

SMILES	M18AAP inhibitor	IMP-1 inh-1	sPLA2-III inh	VIM-2 inh	IMP-1 inh-2	VIM-2 FRET ctr	TEM-1 counter	VIM-2 inh conf
COc1ccc(N(C(=O)Cn2nnc3ccccc32)C(C(=O)NCc2ccco2)c2ccncc2)cc1 (stereo not given)	4	-2	-11	-2	.	.	.	.
CN1CCN(C(=O)c2ccc(-c3nn(C)c(=O)c4ccccc34)cc2)CC1	16	-4	-3	70*	-1	-8	1.5*	79*
COC(=O)C1CN(Cc2cn(Cc3ccc(F)cc3)nn2)CCS(=O)(=O)N1Cc1ccc(F)cc1 (stereo not given)	.	.	3	.	.	.	.	.
CCC(C)c1ccc(NC(=O)C2CC3CCC2C3)cc1 (stereo not given)	.	.	-4	.	.	.	.	.
c1ccc2c(c1)ncn2-c1ccc(-c2ccnc3ncnn23)cc1	2	-3	4	30*	-2	-10	-3	65*
CNC(=O)COc1coc(CN2CCN(c3ccc(OC)cc3)CC2)cc1=O	4	-1	12	0	.	.	.	.
O=c1[nH]c2cc3c(cc2cc1CN(Cc1cccnc1)C(=S)NCc1ccco1)OCCO3	2	-2	0	18*	-3	-5	-8	4
CCn1cc(C(=O)NCCCN(C)C)c(=O)c2cc(F)c(N3CCN(C)CC3)cc21	-19	-7	3	21*	-3	4	-5	36*
Cc1ccc(C2=CCN(C)C(=O)N2c2ccc([N+](=O)[O-])cc2)cc1	.	.	0	.	.	.	.	.
CC(COc1ccc(C(F)(F)F)cc1)CN1CCC(C(O)(c2ccccc2)c2ccccc2)CC1 (stereo not given)	.	.	-13	.	.	.	.	.
CCOc1ccccc1Nc1cc(C)nc2nc(C)nn12	-6	-4	0	15*	-2	-1	0.5*	28*
CCOC(=O)c1cc(OC(=O)Cc2ccc(OC)c(S(=O)(=O)N3CCOCC3)c2)cc(C(=O)OCC)c1	.	.	-23	.	.	.	.	.
COc1ccc(S(=O)(=O)n2nc(OC(=O)c3cccs3)cc2NC(=O)c2cccs2)cc1	-1	-1	-2	74*	-3	37*	5.7*	16*
O=C(COc1cc2oc(=O)c3c(c2cc1Cl)CCC3)NCc1ccncc1	-1	-3	7	28*	-3	-4	-3	35*
COCc1[nH]nc2c1C(c1ccc(OC)c(OC)c1)C(C#N)=C(N)O2 (stereo not given)	7	-1	4	-3	.	.	.	.
CCN(CC)CCCNC(=O)C1CCN(c2ncnc3c2sc2cccc(F)c23)CC1	-1	2	-2	27*	-1	10	-6	39*
O=C(NCc1cccc2[nH]ccc12)C1CCC(=O)N(CCc2ccc(Cl)cc2)C1 (stereo not given)	-3	-1	-21	-1	.	.	.	.
CCOC(=O)c1cnc2c(cnn2C)c1NCCCn1ccnc1	-5	-1	-2	75*	-3	-10	-4	81*
NC(=O)N/N=C/c1c(O)ccc2oc3c(c12)CCCC3	26	0	-3	3	.	.	.	.
C=C1CC[C@@H]2[C@](C)(CO)[C@H](O)CC[C@@]2(C)[C@@H]1C/C=C1/C(=O)OCC1O (stereo not given in full)	.	.	16	.	.	.	.	.
O=C(NCc1ccccc1)[C@H]1CCCN1C(=O)[C@H]1CCCN1C(=O)c1ccc(F)c(C(F)(F)F)c1	.	.	15	.	.	.	.	.
CCOC(=O)c1cnc2c(C(F)(F)F)cccc2c1NCCCN1CCOCC1	-15	0	-6	20*	-3	1	-6	27*
CCN1CCN(C(=O)CCc2nc3ccccc3c(=O)[nH]2)CC1	6	0	-2	21*	-3	-2	-5	43*
CN(C)CCCNc1ccc(-c2nn(C)c(=O)c3ccccc23)cc1[N+](=O)[O-]	-1	-1	2	61*	-3	2	-8	71*
CCn1c(O)c(N=NC(=O)CNC(=O)c2ccco2)c2ccccc21	0	2	2	-1	.	.	.	.
SMILES	M18AAP inhibitor	IMP-1 inh-1	sPLA2-III inh	VIM-2 inh	IMP-1 inh-2	VIM-2 FRET ctr	TEM-1 counter	VIM-2 inh conf
C=CCNC(=O)c1cc2c(=O)n3cccc(C)c3nc2s1	4	-3	4	19*	-2	-1	-4	26*
CCc1nn(CC(=O)NCCCN2CCOCC2)c(=O)c2cc3sccc3n12	-1	-1	2	4	.	.	.	.
S=c1[nH]nc(-c2cccs2)n1C1CCCCC1	-3	0	19	42*	-2	63*	-7	47*
COCCCNC(=S)Nc1ccc(C)cc1	1	-3	3	-2	.	.	.	.
O=Cc1ccc2ccc3cccnc3c2n1	3	-1	-3	59*	-4	-5	-5	70*
CCCCOC(=O)c1cc(-c2ccc(/C=N/n3cnnc3)o2)ccc1Cl	7	-2	-1	22*	0	-5	-6	54*
Cc1onc(-c2ccccc2)c1C(=O)N/N=C/c1ccco1	19	-5	3	34*	-4	3	-5	2
Cc1n[nH]c(C)c1CCCCOc1ccc([N+](=O)[O-])cc1	-2	-2	11	20*	-3	47*	-7	30*
COC(=O)c1cccc(N2C(=O)C[C@](Sc3ccc(OC)cc3)(C(=O)N3CCOCC3)[C@H]2c2ccc(OC)cc2)c1	.	.	-2	.	.	.	.	.
CCN(CC(=O)NC1CCS(=O)(=O)C1)S(=O)(=O)c1ccc(Cl)c(C(F)(F)F)c1 (stereo not given)	.	.	2	.	.	.	.	.
Cc1c(OCC(=O)NCc2cccnc2)ccc2c3c(c(=O)oc12)CCC3	-9	0	5	27*	-4	-1	-11	31*
COc1ccc(C2=Nn3c(nnc3-c3ccco3)SC2)cc1OC	1	3	1	23*	-3	-6	-7	31*
CCN(CC)CCSc1nnc2c3cc(C)ccc3n(Cc3ccccc3)c2n1	4	-2	-17	23*	-3	4	-7	43*
O=C(NCCCN1CCOCC1)c1nn2c(C(F)(F)F)cc(-c3ccco3)nc2c1Cl	4	-1	1	12*	-2	-1	-5	18*
O=c1c2ccccc2sn1-c1cccc(Cl)c1	.	.	4	.	.	.	.	.
CC1CN(Cc2c(O)ccc3c2oc(=O)c2ccccc23)CC(C)O1 (stereo not given)	14	-2	10	14*	-2	-16	-7	29*
O=C(NC(=S)Nc1ccccc1N1CCCC1)c1ccccc1Br	27	-3	-1	17*	-3	4	-8	2
CC1(C)Cc2c(c(N3CCCC3)nc3sc(C(=O)Nc4ccccc4)c(N)c23)CO1	23	-2	5	-2	.	.	.	.
Cc1ccc(N2C(=O)N(CC(=O)N3c4ccccc4CC3C)C(=O)C2C)cc1 (stereo not given)	.	.	-5	.	.	.	.	.
CC1CC(CC(=O)NNc2nc(-c3ccccc3)cs2)C(=O)O1 (stereo not given)	23	0	6	-2	.	.	.	.
Cc1cccc(N2CC(C(=O)NCc3ccco3)CC2=O)c1C (stereo not given)	.	.	1	.	.	.	.	.

Screening results as filed in PubChem BioAssay.
